Measurements: article PMC2652879 (Clinical cancer research : an official journal of the …, 2008)

Legend:
[1] = biological target: T1, PARP (Homo sapiens, UniProt P09874); experiment: PARP activity immunoassay ex vivo in peripheral blood lymphocytes
Summary of the method: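 Patients with solid tumours (part 1) got one IV dose of PARP inhibitor on day -7, then temozolomide 100 mg/m2/day x5 q28 days with the inhibitor, over 5 escalating dose levels. PBLs were sampled at baseline, end of infusion, 4-6 h and 24 h on days -7, 1 and 4 of cycle 1, plus day 8 at PID. PAR formation was quantified immunologically ex vivo. PID: maximal (≥50%) activity reduction at 24 h, with no gain over the preceding dose.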

[2] = tested on: advanced solid tumors; experiment: Tumour response by RECIST in phase I patients; type: in vivo, human; details: AG014699 + TMZ
Summary of the method: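 Patients with advanced solid tumours received a daily 30 min IV infusion of test compound followed by oral temozolomide for 5 consecutive days, repeated every 28 days. Response was assessed by RECIST every 2 cycles, and patients completing 2 cycles were evaluable.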

[3] = biological target: T1, PARP; experiment: PARP activity immunoassay in paired tumour biopsies of melanoma patients; type: in vivo
Summary of the method: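 Chemonaive melanoma patients (part 2) received PARP inhibitor at PID with temozolomide escalated to at most 200 mg/m2; one extra level used 18 mg/m2 inhibitor plus 200 mg/m2 temozolomide. Paired biopsies were taken at baseline and after the first inhibitor dose (4, 5 or 24 h stated). PAR formation was quantified immunologically ex vivo. Activity was expressed as percentage of the same patient's pre-treatment biopsy.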

[4] = tested on: DNA strand breaks in PBLs; experiment: Alkaline Comet assay for DNA strand breaks in PBLs of patients; type: in vivo, human
Summary of the method: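 Alkaline Comet assay (modified Olive method) on peripheral blood mononuclear cells, with slides stained with SYBR gold. Blood was sampled in cycle 1 before, 4 h and 24 h after temozolomide, following a daily 30 min IV infusion of test compound. For each sample, 50 cells from two slides were scored for % tail DNA and Olive tail moment, and means were taken. Readings were averaged by dose cohort (up to 6 patients).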

[5] = Toxicity / dose limiting toxicity in phase I trial; type: in vivo, human; details: for dose recommended for future studies: combination, x5 every 28 days
[6] = tested on: SW620 tumours; details: most efficacious dose of AG014699 combined with TMZ; animals bearing SW620 tumours; cited from earlier work
[7] = tested on: PARP; details: most efficacious dose of AG014699 combined with TMZ; cited from earlier work
[8] = tested on: metastatic melanoma; details: phase II, AG014699 with TMZ, preliminary results; cited from earlier work
[9] = Plasma pharmacokinetics of AG014447; type: in vivo, human; details: for effect of TMZ on pharmacokinetics (interaction): after a single dose or multiple doses
[10] = cited from earlier work
[11] = AG014447 concentration in tumour biopsy homogenates; type: in vivo, human; details: samples taken 5 hours (24 hr in 3 patients) after administration

T1 sequence (P09874 whole entry, the tested form may be a part): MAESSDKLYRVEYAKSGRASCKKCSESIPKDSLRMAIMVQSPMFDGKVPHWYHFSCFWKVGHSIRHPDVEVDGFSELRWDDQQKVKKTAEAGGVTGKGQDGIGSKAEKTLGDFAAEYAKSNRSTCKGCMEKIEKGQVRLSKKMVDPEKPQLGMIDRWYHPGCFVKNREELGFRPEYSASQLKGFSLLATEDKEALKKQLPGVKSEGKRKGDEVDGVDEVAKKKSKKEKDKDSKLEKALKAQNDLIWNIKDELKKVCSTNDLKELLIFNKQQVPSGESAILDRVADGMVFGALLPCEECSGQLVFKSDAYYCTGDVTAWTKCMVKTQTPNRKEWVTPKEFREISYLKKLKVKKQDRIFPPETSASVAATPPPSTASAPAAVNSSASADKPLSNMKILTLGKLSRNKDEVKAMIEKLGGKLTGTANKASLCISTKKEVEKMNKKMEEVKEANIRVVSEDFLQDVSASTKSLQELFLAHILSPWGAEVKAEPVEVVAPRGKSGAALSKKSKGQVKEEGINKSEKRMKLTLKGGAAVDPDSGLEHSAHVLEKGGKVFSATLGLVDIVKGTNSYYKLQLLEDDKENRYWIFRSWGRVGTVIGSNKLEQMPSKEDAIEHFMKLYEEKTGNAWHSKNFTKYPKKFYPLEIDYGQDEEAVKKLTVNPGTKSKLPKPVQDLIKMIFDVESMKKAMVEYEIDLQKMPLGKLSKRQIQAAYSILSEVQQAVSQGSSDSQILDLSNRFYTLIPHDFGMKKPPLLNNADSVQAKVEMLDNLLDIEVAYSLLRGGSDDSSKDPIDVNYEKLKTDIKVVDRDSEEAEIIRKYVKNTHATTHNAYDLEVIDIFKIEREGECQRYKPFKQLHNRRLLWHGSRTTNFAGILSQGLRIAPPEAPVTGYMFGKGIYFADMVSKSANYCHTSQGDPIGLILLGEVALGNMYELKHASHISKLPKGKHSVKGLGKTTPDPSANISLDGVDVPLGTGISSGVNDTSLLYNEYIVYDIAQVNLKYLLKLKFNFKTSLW

## CNCc1ccc(-c2[nH]c3cc(F)cc4c3c2CCNC4=O)cc1 [AG014699]
[1]; 12 mg/m^2/day, cycle 1 day 8, 72 hours after the last dose
  PBL PARP enzyme activity recovered, of baseline: ~50%
[1]; all AG014699 dose levels, at the end of infusion
  PARP inhibition in PBLs: > 90%
[1]; at PID 12 mg/m^2
  inhibition of PBL PARP activity: 74 -97%
[1]; based on PBL (surrogate tissue) PARP inhibition, with TMZ 100 mg/m^2 daily x 5
  PARP-inhibitory dose (PID): 12 mg/m^2
[1]; doses above 8 mg/m^2
  recovery of PBL PARP activity over 24 hours: no recovery was observed
[1]; lower dose levels
  recovery of PBL PARP activity over 24 hours: recovery of enzyme activity over 24 hours
[1]; part 1, 5 dose levels, TMZ 100 mg/m^2/day
  PARP-inhibitory dose (PID): 12 mg/m^2/day
[2]; no prior chemotherapy for melanoma
  tumour response in patients with metastatic melanoma: one documented complete and one partial response
[2]; previously treated with surgery and imatinib
  tumour response in a patient with a desmoid tumour: a further partial response
[3]; at 5 hours
  Mean tumor PARP inhibition: 92%
  tumor PARP inhibition, range: 46 - 97%
[3]; part 2, all biopsies, 12 and 18 mg/m^2
  PARP inhibition in paired tumour biopsies: > 50%
[4]; Day 1, PARP inhibitory doses (12-18 mg/m^2) with TMZ, p=0.03
  mean increase in Comet tail size at 24 h vs 4 h: 3%
[4]; Day 1, lower doses (1-8 mg/m^2) with TMZ
  mean decrease in Comet tail size at 24 h vs 4 h: 8%
[4]; all patients treated at PID
  DNA single strand breaks (SSB): increases in DNA SSB
[4]; patients treated with AG014699 and TMZ
  DNA damage in PBLs (Comet analysis): evidence of DNA damage in all patients
[5]; AG014699 18 mg/m^2/day given with TMZ 200 mg/m^2/day
  dose limiting toxicity observed: Myelosuppression
[5]; Part 1 cohort 1, AG014699 1 mg/m^2 + TMZ 100 mg/m^2, 3 patients, 30 cycles
  DLTs and other grade 3/4 toxicity: None
[5]; Part 1 cohort 2, AG014699 2 mg/m^2 + TMZ 100 mg/m^2, 4 patients, 11 cycles
  DLTs and other grade 3/4 toxicity: None
[5]; Part 1 cohort 3, AG014699 4 mg/m^2 + TMZ 100 mg/m^2, 4 patients, 20 cycles
  DLTs and other grade 3/4 toxicity: None
[5]; Part 1 cohort 4, AG014699 8 mg/m^2 + TMZ 100 mg/m^2, 4 patients, 5 cycles
  DLTs and other grade 3/4 toxicity: None
[5]; Part 1 cohort 5, AG014699 12 mg/m^2 + TMZ 100 mg/m^2, 3 patients, 11 cycles
  DLTs and other grade 3/4 toxicity: None
[5]; Part 2 cohort 6, AG014699 12 mg/m^2 + TMZ 135 mg/m^2, 3 patients, 6 cycles
  DLTs and other grade 3/4 toxicity: None
[5]; Part 2 cohort 7, AG014699 12 mg/m^2 + TMZ 170 mg/m^2, 3 patients, 10 cycles
  DLTs and other grade 3/4 toxicity: None
[5]; Part 2 cohort 8, AG014699 12 mg/m^2 + TMZ 200 mg/m^2, 3 patients, 16 cycles
  DLTs and other grade 3/4 toxicity: None
[5]; combination with temozolomide
  Recommended dose: 12 mg/m^2
[5]
  dose recommended for future studies: 12 mg/m^2/day
[5]; part 2, PARP inhibitory dose of AG014699 with 200 mg/m^2 temozolomide
  DLT: without DLT
[5]; patients, no toxic deaths
  tolerability of the combination with temozolomide: well tolerated
[5]; patients, single agent
  toxicity attributable to AG014699 alone: No toxicity of any kind
[6]
  antitumour efficacy: cures were seen
[7]
  xenograft PARP inhibition: 50%
[8]
  partial response rate: 17%
  patients having stable disease for 6 months or more: 17%
[9]; 1-18 mg/m^2, 30 minute IV infusion
  pharmacokinetic linearity: linear
[9]; CYP2D6 genotype *4,*4 vs wild type/heterozygous
  exposure (AUC0-24hr) in predicted extensive vs poor CYP2D6 metabolism: similar
[9]
  effect of TMZ on pharmacokinetics (interaction): no interaction
[9]; cohort 2, 699 dose 2 mg/m^2 (n=3), TMZ dose 100, day 1
  t^1/2 mean: 3.8 h
[9]; cohort 2, 699 dose 2 mg/m^2 (n=3), TMZ dose 100, day 4
  t^1/2 mean: 8.0 h
[9]; cohort 2, 699 dose 2 mg/m^2 (n=3), TMZ dose 100, day -7
  t^1/2 mean: 6.9 h
[9]; cohort 3, 699 dose 4 mg/m^2 (n=3), TMZ dose 100, day 1
  t^1/2 mean: 10.6 h
[9]; cohort 3, 699 dose 4 mg/m^2 (n=3), TMZ dose 100, day 4
  t^1/2 mean: 10.9 h
[9]; cohort 3, 699 dose 4 mg/m^2 (n=3), TMZ dose 100, day -7
  t^1/2 mean: 23.2 h
[9]; cohort 4, 699 dose 8 mg/m^2 (n=4), TMZ dose 100, day 1
  t^1/2 mean: 13.9 h
[9]; cohort 4, 699 dose 8 mg/m^2 (n=4), TMZ dose 100, day 4
  t^1/2 mean: 18.3 h
[9]; cohort 4, 699 dose 8 mg/m^2 (n=4), TMZ dose 100, day -7
  t^1/2 mean: 19.9 h
[9]; cohort 5-8, 699 dose 12 mg/m^2 (n=12), TMZ dose 100-200, day 1
  t^1/2 mean: 15.0 h
[9]; cohort 5-8, 699 dose 12 mg/m^2 (n=12), TMZ dose 100-200, day 4
  t^1/2 mean: 16.8 h
[9]; cohort 5-8, 699 dose 12 mg/m^2 (n=12), TMZ dose 100-200, day -7
  t^1/2 mean: 11.5 h
[9]; cohort 9, 699 dose 18 mg/m^2 (n=6), TMZ dose 200, day 1
  t^1/2 mean: 16.0 h
[9]; cohort 9, 699 dose 18 mg/m^2 (n=6), TMZ dose 200, day 4
  t^1/2 mean: 15.2 h
[9]; cohort 9, 699 dose 18 mg/m^2 (n=6), TMZ dose 200, day -7
  t^1/2 mean: 13.1 h
[9]; normalized for actual dose and for mg/m^2 dose (both cases)
  inter-subject variability of normalized AUC0-24h: 54%

## Cn1nnc2c(C(N)=O)ncn2c1=O [Temozolomide, reference compound]
[10]; TMZ 200 mg/m^2/day
  tolerability: well tolerated
[10]; TMZ 225 mg/m^2/day
  toxicity: significant myelosuppression
[5]; combination with AG014699
  Recommended dose: 200 mg/m2
[5]
  dose recommended for future studies: 200 mg/m^2/day

## CNCc1ccc(-c2[nH]c3cc(F)cc4c3c2CCNC4=O)cc1 [AG014447]
[11]
  concentration in tumour biopsy homogenates, range: 5-110 ng/g tumour protein
[9]; listed as AG-014447
  effect of TMZ on pharmacokinetics (interaction): no evidence that TMZ has an effect
[9]; mean for the treated population
  mean terminal half-life (CV%): 9.5 (50.4) hours
